In ChEMBL document CHEMBL1127799, “Derivatives of a novel cyclopeptolide. 1. Synthesis, antifungal activity, and structure-activity relationships” (1994):
In brackets after ≈: the same amount, converted by molar mass.

What was measured:
Type in all cases: functional
[1] = tested on: Pichia kudriavzevii; test: Tested for minimum inhibitory concentration against Candida krusei 132 (C.k) at pH of 6.5.
Summary of the method: (§1)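 Broth microdilution in malt extract broth, initial pH 4.5 or 6.5, with 1×10^3 CFU per 0.2 mL well of thawed stored cultures. Compound stocks were made in 5% DMSO/0.2% Tween 80 and diluted to final 0.05–100 μg/mL. Plates were incubated 48 h at 30 °C and read macroscopically. MIC was the lowest concentration with no detectable growth. Vehicle-only wells served as controls.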

[2] = tested on: Candida tropicalis; test: Tested for minimum inhibitory concentration against Candida tropicalis 43 (C.t) at pH of 4.5.; summary of the method: as §1
[3] = tested on: Meyerozyma guilliermondii; test: Tested for minimum inhibitory concentration against Candida guilliermondii 80 (C.g) at pH of 6.5.; summary of the method: as §1
[4] = tested on: Candida albicans; test: tested for minimum inhibitory concentration against Candida albicans 124 (Candida albicans) at pH of 6.5.; summary of the method: as §1
[5] = tested on: Candida tropicalis; test: Tested for minimum inhibitory concentration against Candida tropicalis 43 (C.t) at pH of 6.5.; summary of the method: as §1
[6] = tested on: Candida albicans; test: Tested for minimum inhibitory concentration against Candida albicans 124 (Candida albicans) at pH of 4.5.; summary of the method: as §1
[7] = tested on: Meyerozyma guilliermondii; test: Tested for minimum inhibitory concentration against Candida guilliermondii 80 (C.g) at pH of 4.5.; summary of the method: as §1
[8] = tested on: Pichia kudriavzevii; test: Tested for minimum inhibitory concentration against Candida krusei 132 (C.k) at pH of 4.5.; summary of the method: as §1
[9] = tested on: Candida albicans; test: Tested for minimum inhibitory concentration against Candida albicans 124 at pH of 4.5.; summary of the method: as §1
[10] = tested on: Candida tropicalis; test: Tested for minimum inhibitory concentration against Candida tropicalis 43 at pH of 4.5.; summary of the method: as §1
[11] = tested on: Meyerozyma guilliermondii; test: Tested for minimum inhibitory concentration against Candida guilliermondii 80 at pH of 4.5.; summary of the method: as §1
[12] = tested on: Candida albicans; test: Tested for minimum inhibitory concentration against Candida albicans 124 at pH of 6.5.; summary of the method: as §1
[13] = tested on: Pichia kudriavzevii; test: Tested for minimum inhibitory concentration against Candida krusei 132 at pH of 4.5.; summary of the method: as §1
[14] = tested on: Meyerozyma guilliermondii; test: Tested for minimum inhibitory concentration against Candida guilliermondii 80 at pH of 6.5.; summary of the method: as §1
[15] = tested on: Candida tropicalis; test: Tested for minimum inhibitory concentration against Candida tropicalis 43 at pH of 6.5.; summary of the method: as §1
[16] = tested on: Pichia kudriavzevii; test: Tested for minimum inhibitory concentration against Candida krusei 132 at pH of 6.5.; summary of the method: as §1
[17] = tested on: Candida albicans; test: Tested for minimum inhibitory concentration against Candida albicans 124 (Candida albicans) at pH of 6.5.; summary of the method: as §1

C=CCOC(=O)C[C@H]1C(=O)N(C)[C@@H]([C@@H](C)CC)C(=O)N(C)[C@@H]([C@H](C)CC)C(=O)NCC(=O)N(C)[C@@H](C(C)C)C(=O)N[C@@H](Cc2ccc(OCC=C)cc2)C(=O)O[C@H](C)C(=O)N2CCCC[C@H]2C(=O)N(C)[C@@H](C(C)C)C(=O)N[C@@H](C(C)C)C(=O)N1C
MIC [1]: > 100 µg/mL | MIC [2]: > 100 µg/mL | MIC [3]: > 100 µg/mL | MIC [4]: > 100 µg/mL | MIC [5]: > 100 µg/mL | MIC [6]: > 100 µg/mL | MIC [7]: > 100 µg/mL | MIC [8]: > 100 µg/mL

CC[C@@H](C)[C@H]1C(=O)NCC(=O)N(C)[C@@H](C(C)C)C(=O)N[C@@H](Cc2ccc(OC/C=C(\C)CCC=C(C)C)cc2)C(=O)O[C@H](C)C(=O)N2CCCC[C@H]2C(=O)N(C)[C@@H](C(C)C)C(=O)N[C@@H](C(C)C)C(=O)N(C)[C@@H](CC(=O)O)C(=O)N(C)[C@@H]([C@@H](C)CC)C(=O)N1C
MIC [9]: > 100 µg/mL | MIC [10]: > 100 µg/mL | MIC [11]: > 100 µg/mL | MIC [12]: > 100 µg/mL | MIC [13]: > 100 µg/mL | MIC [14]: > 100 µg/mL | MIC [15]: > 100 µg/mL | MIC [16]: > 100 µg/mL

CC[C@@H](C)[C@H]1C(=O)NCC(=O)N(C)[C@@H](C(C)C)C(=O)N[C@@H](Cc2ccc(OC)cc2)C(=O)O[C@H](C)C(=O)N2CCCC[C@H]2C(=O)N(C)[C@@H](C(C)C)C(=O)N[C@@H](C(C)C)C(=O)N(C)[C@@H](CCOC(=O)CCC(=O)O)C(=O)N(C)[C@@H]([C@@H](C)CC)C(=O)N1C
MIC [1]: > 100 µg/mL | MIC [2]: > 100 µg/mL | MIC [3]: > 100 µg/mL | MIC [5]: > 100 µg/mL | MIC [6]: > 100 µg/mL | MIC [7]: > 100 µg/mL | MIC [17]: > 100 µg/mL | MIC [8]: > 100 µg/mL

CC[C@@H](C)[C@H]1C(=O)NCC(=O)N(C)[C@@H](C(C)C)C(=O)N[C@@H](CC(=O)O)C(=O)O[C@H](C)C(=O)N2CCCC[C@H]2C(=O)N(C)[C@@H](C(C)C)C(=O)N[C@@H](C(C)C)C(=O)N(C)[C@@H](CC(=O)O)C(=O)N(C)[C@@H]([C@@H](C)CC)C(=O)N1C
MIC [1]: > 100 µg/mL | MIC [2]: > 100 µg/mL | MIC [3]: > 100 µg/mL | MIC [5]: > 100 µg/mL | MIC [6]: 100 µg/mL (≈ 94 µM) | MIC [7]: > 100 µg/mL | MIC [17]: > 100 µg/mL | MIC [8]: > 100 µg/mL

CC[C@@H](C)[C@H]1C(=O)NCC(=O)N(C)[C@@H](C(C)C)C(=O)N[C@@H](Cc2ccc(OC)cc2)C(=O)N[C@H](C)C(=O)N2CCCC[C@H]2C(=O)N(C)[C@@H](C(C)C)C(=O)N[C@@H](C(C)C)C(=O)N(C)[C@@H](CC(=O)O)C(=O)N(C)[C@@H]([C@@H](C)CC)C(=O)N1C
MIC [1]: > 100 µg/mL | MIC [2]: > 100 µg/mL | MIC [3]: > 100 µg/mL | MIC [5]: > 100 µg/mL | MIC [6]: 25 µg/mL (≈ 22.2 µM) | MIC [7]: > 100 µg/mL | MIC [17]: 100 µg/mL (≈ 88.9 µM) | MIC [8]: > 100 µg/mL
